Assay results taken from ChEMBL document CHEMBL2010803, “Novel NSAID 1-acyl-4-cycloalkyl/arylsemicarbazides and 1-acyl-5-benzyloxy/hydroxy carbamoylcarbazides as potential anticancer agents and antioxidants” (Eur J Med Chem, 2012).
Activity calls are given as the source filed them. The calls are words filed in the database; no cut-off is given here.

Experiments:
Feline coronavirus = assay: Antiviral activity against Feline coronavirus infected in feline CRFK cells assessed as inhibition of virus-induced cytopathic effect at 0.32 to 100 uM; format: functional, organism-based
How it was run: (§1)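 Confluent cell cultures were infected with 100 CCID50 of virus in the presence of test compound at 100, 40, 8, 1.6 and 0.32 μM. Cytopathic effect was scored once it was complete in untreated infected controls.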

Influenza A virus [1] = assay: Antiviral activity against Influenza A virus H1N1 infected in MDCK cells assessed as inhibition of virus-induced cytopathic effect at 0.32 to 100 uM; format: functional, organism-based
How it was run: (§2)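 Confluent MDCK monolayers were infected in the presence of the compound at 100, 40, 8, 1.6 and 0.32 μM. Viral cytopathicity was scored once it was complete in untreated infected control cultures.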

Influenza B virus = assay: Antiviral activity against Influenza B virus infected in MDCK cells assessed as inhibition of virus-induced cytopathic effect at 0.32 to 100 uM; format: functional, organism-based; how it was run: as §2
Human respirovirus 3 = assay: Antiviral activity against Parainfluenza virus 3 infected in african green monkey Vero cells assessed as inhibition of virus-induced cytopathic effect at 0.32 to 100 uM; format: functional, organism-based; how it was run: as §1
Human alphaherpesvirus 2 = assay: Antiviral activity against HSV2 G infected in human lung fibroblast assessed as inhibition of virus-induced cytopathic effect at 0.32 to 100 uM; format: functional, organism-based; conditions: strain G; how it was run: as §1
[2] = system: Vesicular stomatitis virus; assay: Antiviral activity against Vesicular stomatitis virus infected in human cervix carcinoma cells assessed as inhibition of virus-induced cytopathic effect at 0.32 to 100 uM; format: functional, organism-based
How it was run: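 Confluent human cervix carcinoma (HeLa) cultures received 100 CCID50 of VSV together with the compound at 100, 40, 8, 1.6 or 0.32 μM. Cytopathicity was read at the point of full CPE in infected, untreated control wells.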

[3] = Antioxidant activity assessed as inhibition of AAPH-induced linoleic acid lipid peroxidation by measuring conjugated diene hydroperoxide level; format: functional; parameters: concentration or dose not given beside the values
How it was run: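 Linoleic acid sodium salt (10 μL of 16 mM) in 0.05 M phosphate buffer pH 7.4 at 37 °C. Oxidation started under air with 50 μL of 40 mM AAPH. Conjugated diene hydroperoxide formation followed as absorbance rise at 234 nm; control contains the same DMSO level. At least triplicate.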

HCT-116 = assay: Cytostatic activity against human HCT116 cells after 72 hrs by MTT assay; format: functional, cell-based; conditions: HCT-116, 72 h
How it was run: (§3)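 Monolayers in DMEM with 10% FBS, 2 mM L-glutamine and penicillin/streptomycin, 37 °C, 5% CO2. Seeded at 1–3 × 10^4 cells/ml, then compound added in tenfold dilutions (10⁻⁸–10⁻⁴ M) for 72 h. MTT read at 570 nm; percent growth taken against time-zero and untreated controls. IC50 by linear regression; quadruplicate, at least two experiments.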

[4] = system: Human immunodeficiency virus 1; assay: Antiviral activity against HIV1 3B infected in human CEM cells assessed as inhibition of virus-induced CEM giant cell formation at 0.32 to 100 uM after 4 days; format: functional, organism-based; conditions: CCRF-CEM
How it was run: (§4)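 CEM cells (~3 × 10^5 cells/cm³) exposed to 100 CCID50/ml of virus and seeded into wells holding compound dilutions. Incubated 4 days at 37 °C, then giant cell formation examined microscopically.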

[5] = system: Vesicular stomatitis virus; assay: Antiviral activity against VSV infected in human lung fibroblast assessed as inhibition of virus-induced cytopathic effect at 0.32 to 100 uM; format: functional, organism-based
Sindbis virus = assay: Antiviral activity against Sindbis virus infected in african green monkey Vero cells assessed as inhibition of virus-induced cytopathic effect at 0.32 to 100 uM; format: functional, organism-based; how it was run: as §1
HeLa = assay: Cytostatic activity against human HeLa cells after 3 days by coulter counter analysis; format: functional, cell-based; conditions: 72 h
How it was run: (§5)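 300,000–500,000 cells/ml mixed 1:1 with compound dilutions and incubated at 37 °C for 2 days (L1210) or 3 days (CEM, HeLa). Cell number counted with a Coulter counter; HeLa trypsinized before counting.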

[6] = system: Respiratory syncytial virus; assay: Antiviral activity against RSV infected in human cervix carcinoma cells assessed as inhibition of virus-induced cytopathic effect at 0.32 to 100 uM; format: functional, organism-based; how it was run: as §1
Vaccinia virus = assay: Antiviral activity against Vaccinia virus infected in human lung fibroblast assessed as inhibition of virus-induced cytopathic effect at 0.32 to 100 uM; format: functional, organism-based; conditions: Orthopoxvirus vaccinia
[7] = system: Mammalian orthoreovirus 1; assay: Antiviral activity against Reovirus-1 infected in african green monkey Vero cells assessed as inhibition of virus-induced cytopathic effect at 0.32 to 100 uM; format: functional, organism-based; how it was run: as §1
Coxsackievirus B4 [8] = assay: Antiviral activity against Coxsackievirus B4 infected in african green monkey Vero cells assessed as inhibition of virus-induced cytopathic effect at 0.32 to 100 uM; format: functional, organism-based; how it was run: as §1
Coxsackievirus B4 [9] = assay: Antiviral activity against Coxsackievirus B4 infected in human cervix carcinoma cells assessed as inhibition of virus-induced cytopathic effect at 0.32 to 100 uM; format: functional, organism-based; how it was run: as §1
HaCaT = assay: Cytostatic activity against human HaCaT cells after 72 hrs by MTT assay; format: ADME, cell-based; how it was run: as §3
NCI-H460 = assay: Cytostatic activity against human NCI-H460 cells after 72 hrs by MTT assay; format: functional, cell-based; conditions: NCI-H460, 72 h; how it was run: as §3
L1210 = assay: Cytostatic activity against mouse L1210 cells after 2 days by coulter counter analysis; format: functional, cell-based; conditions: L1210, 48 h; how it was run: as §5
Punta Toro virus = assay: Antiviral activity against Punta Toro virus infected in african green monkey Vero cells assessed as inhibition of virus-induced cytopathic effect at 0.32 to 100 uM; format: functional, organism-based; how it was run: as §1
CCRF-CEM = assay: Cytostatic activity against human CEM cells after 3 days by coulter counter analysis; format: functional, cell-based; conditions: 72 h; how it was run: as §5
MCF7 = assay: Cytostatic activity against human MCF7 cells after 72 hrs by MTT assay; format: functional, cell-based; conditions: MCF7, 72 h; how it was run: as §3
Influenza A virus [10] = assay: Antiviral activity against Influenza A virus H3N2 infected in MDCK cells assessed as inhibition of virus-induced cytopathic effect at 0.32 to 100 uM; format: functional, organism-based; how it was run: as §2
[11] = system: Radical scavenging activity; assay: Antioxidant activity assessed as DPPH free radical scavenging activity at 100 uM after 20 mins by spectrophotometric analysis; format: functional
How it was run: (§6)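 0.05 mM DPPH in absolute ethanol mixed with an equal volume of compound in DMSO (final 100 μM). Shaken and left 20 or 60 min, then absorbance read at 517 nm and percent activity calculated. Three replicates, averaged.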

[12] = system: Human immunodeficiency virus 2; assay: Antiviral activity against HIV2 ROD infected in human CEM cells assessed as inhibition of virus-induced CEM giant cell formation at 0.32 to 100 uM after 4 days; format: functional, organism-based; conditions: ISOLATE ROD, CCRF-CEM; how it was run: as §4
Felid alphaherpesvirus 1 = assay: Antiviral activity against Feline herpesvirus infected in feline CRFK cells assessed as inhibition of virus-induced cytopathic effect at 0.32 to 100 uM; format: functional, organism-based; how it was run: as §1
Glycine max = assay: Inhibition of soybean LOX assessed as conversion of sodium linoleate to 13- hydroperoxylinoleic acid at 100 uM
Human alphaherpesvirus 1 = assay: Antiviral activity against HSV1 KOS infected in human lung fibroblast assessed as inhibition of virus-induced cytopathic effect at 0.32 to 100 uM; format: functional, organism-based; how it was run: as §1
[13] = system: Radical scavenging activity; assay: Antioxidant activity assessed as DPPH free radical scavenging activity at 100 uM after 60 mins by spectrophotometric analysis; format: functional; how it was run: as §6
[14] = dose or concentration not given here

SMILES | inhibition (Feline coronavirus) | inhibition (Influenza A virus [1]) | inhibition (Influenza B virus) | inhibition (Human respirovirus 3) | inhibition (Human alphaherpesvirus 2) | inhibition [2] | IC50 (HCT-116) | inhibition [4] | inhibition [5] | inhibition (Sindbis virus) | inhibition [6] | inhibition (Vaccinia virus) | inhibition [7] | inhibition (Coxsackievirus B4 [8]) | inhibition (Coxsackievirus B4 [9]) | IC50 (HaCaT) | IC50 (NCI-H460) | inhibition (Punta Toro virus) | IC50 (CCRF-CEM) | IC50 (MCF7) | further results
CC(C(=O)NNC(=O)NC1CCCCC1)c1cccc(Oc2ccccc2)c1 (configuration not stated) | inactive | inactive | inactive | inactive | inactive | inactive | 22 µM | inactive | inactive | inactive | inactive | inactive | inactive | inactive | inactive | 19 µM | 24 µM | inactive | 53 µM | 17 µM | inhibition [3, 14]: 63%; IC50 (HeLa): 48 µM; IC50 (L1210): 35 µM; inhibition (Influenza A virus [10]): inactive; Activity [11]: 19%; inhibition [12]: inactive; inhibition (Felid alphaherpesvirus 1): inactive; inhibition (Glycine max): 13%; inhibition (Human alphaherpesvirus 1): inactive; Activity [13]: 22%
CC(C(=O)NNC(=O)NCCc1ccccc1)c1cccc(Oc2ccccc2)c1 (configuration not stated) | inactive | inactive | inactive | inactive | inactive | inactive | 18 µM | inactive | inactive | inactive | inactive | inactive | inactive | inactive | inactive | 15 µM | 22 µM | inactive | 71 µM | 19 µM | inhibition [3, 14]: 51%; IC50 (HeLa): 64 µM; IC50 (L1210): 53 µM; inhibition (Influenza A virus [10]): inactive; Activity [11]: 4%; inhibition [12]: inactive; inhibition (Felid alphaherpesvirus 1): inactive; inhibition (Glycine max): 20%; inhibition (Human alphaherpesvirus 1): inactive; Activity [13]: 7%
CC(C(=O)NNC(=O)NCc1ccccc1)c1cccc(Cc2ccccc2)c1 (configuration not stated) | inactive | inactive | inactive | inactive | inactive | inactive | 24 µM | inactive | inactive | inactive | inactive | inactive | inactive | inactive | inactive | 25 µM | 28 µM | inactive | 49 µM | 12 µM | inhibition [3, 14]: 48%; IC50 (HeLa): 94 µM; IC50 (L1210): 31 µM; inhibition (Influenza A virus [10]): inactive; Activity [11]: 3%; inhibition [12]: inactive; inhibition (Felid alphaherpesvirus 1): inactive; inhibition (Glycine max): inactive; inhibition (Human alphaherpesvirus 1): inactive; Activity [13]: 9%
CC(C(=O)NNC(=O)NC1CCCC1)c1cccc(Cc2ccccc2)c1 (configuration not stated) | inactive | inactive | inactive | inactive | inactive | inactive | 33 µM | inactive | inactive | inactive | inactive | inactive | inactive | inactive | inactive | 50 µM | 38 µM | inactive | 66 µM | 19 µM | inhibition [3]: inactive; IC50 (HeLa): 43 µM; inhibition (Influenza A virus [10]): inactive; Activity [11]: 4%; inhibition [12]: inactive; inhibition (Felid alphaherpesvirus 1): inactive; inhibition (Glycine max): inactive; inhibition (Human alphaherpesvirus 1): inactive; Activity [13]: 12%
CC(C(=O)NNC(=O)NCC1CCCCC1)c1cccc(Cc2ccccc2)c1 (configuration not stated) | inactive | inactive | inactive | inactive | inactive | inactive | 16 µM | inactive | inactive | inactive | inactive | inactive | inactive | inactive | inactive | 12 µM | 18 µM | inactive | 20 µM | 18 µM | inhibition [3, 14]: 61%; IC50 (L1210): 22 µM; inhibition (Influenza A virus [10]): inactive; Activity [11]: 5%; inhibition [12]: inactive; inhibition (Felid alphaherpesvirus 1): inactive; inhibition (Glycine max): 9%; inhibition (Human alphaherpesvirus 1): inactive; Activity [13]: 12%
CC(C)Cc1ccc(C(C)C(=O)NNC(=O)NC(c2ccccc2)c2ccccc2)cc1 (configuration not stated) | inactive | inactive | inactive | inactive | inactive | inactive | 13 µM | inactive | inactive | inactive | inactive | inactive | inactive | inactive | inactive | 13 µM | 16 µM | inactive | 23 µM | 6 µM | inhibition [3, 14]: 74%; IC50 (L1210): 20 µM; inhibition (Influenza A virus [10]): inactive; Activity [11]: inactive; inhibition [12]: inactive; inhibition (Felid alphaherpesvirus 1): inactive; inhibition (Glycine max): 46%; inhibition (Human alphaherpesvirus 1): inactive; Activity [13]: inactive
